In brackets after ≈: the same amount, converted by molar mass.
How the values were obtained:
[1] = tested on: Anopheles gambiae; experiment: Tarsal contact toxicity in Anopheles gambiae G3 (MRA-112) assessed as mortality measured at 24 hrs by filter paper assay; assay type: functional
Outline: (§1)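 Non-blood-fed adult females, 3–5 days old, followed a modified 2006 WHO tube assay. Filter papers (15 × 12 cm) were treated with ethanolic carbamate and dried overnight. Mosquitoes were exposed 1 h, then given 10% sugar water, at 24 ± 1 °C and 75% RH; mortality was read at 24 h. G3 used 20-25/batch in triplicate and Akron 10-15 in duplicate. LC50 was from probit analysis of typically 5-8 concentrations.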

[2] = tested on: Anopheles gambiae; experiment: Tarsal contact toxicity in Anopheles gambiae Akron (MRA-913) assessed as mortality measured at 24 hrs by filter paper assay; assay type: functional; outline: as §1
[3] = tested on: Anopheles gambiae; experiment: Tarsal contact toxicity in Anopheles gambiae G3 (MRA-112) assessed as mortality measured at 1000 ug/mL at 24 hrs by filter paper assay; assay type: functional; outline: as §1
[4] = target: Acetylcholinesterase (Homo sapiens, UniProt P22303); experiment: Inhibition of recombinant human AChE; design: unit not given here
[5] = Inhibition of recombinant wild-type Anopheles gambiae AChE compound incubated for up to 6 min at approximately 1 min interval; design: unit not given here
Outline: (§2)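 Recombinant AgAChE enzymes were incubated with typically five inhibitor concentrations plus an inhibitor-free control. Residual activity v/v0 was read by Ellman assay against a time-matched control, at 23 ± 1°C, pH 7.7, 0.1% (v/v) DMSO. kobs is the slope of ln(v/v0) vs time, from at least two experiments. ki is the slope of kobs vs [I] in the linear, non-saturating range. Duplicate wells.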

[6] = Inhibition of recombinant Anopheles gambiae AChE G119S mutant compound incubated for up to 60 mins at approximately 10 mins interval; design: unit not given here; outline: as §2
[7] = tested on: Anopheles gambiae; experiment: Tarsal contact toxicity in Anopheles gambiae Akron (MRA-913) assessed as mortality measured at 1000 ug/mL at 24 hrs by filter paper assay; assay type: functional; outline: as §1
[8] = tested on: Anopheles gambiae; experiment: Tarsal contact toxicity in Anopheles gambiae Akron (MRA-913) assessed as mortality measured at 200 ug/mL at 24 hrs by filter paper assay; assay type: functional; outline: as §1

Sequence of Acetylcholinesterase (P22303 whole entry): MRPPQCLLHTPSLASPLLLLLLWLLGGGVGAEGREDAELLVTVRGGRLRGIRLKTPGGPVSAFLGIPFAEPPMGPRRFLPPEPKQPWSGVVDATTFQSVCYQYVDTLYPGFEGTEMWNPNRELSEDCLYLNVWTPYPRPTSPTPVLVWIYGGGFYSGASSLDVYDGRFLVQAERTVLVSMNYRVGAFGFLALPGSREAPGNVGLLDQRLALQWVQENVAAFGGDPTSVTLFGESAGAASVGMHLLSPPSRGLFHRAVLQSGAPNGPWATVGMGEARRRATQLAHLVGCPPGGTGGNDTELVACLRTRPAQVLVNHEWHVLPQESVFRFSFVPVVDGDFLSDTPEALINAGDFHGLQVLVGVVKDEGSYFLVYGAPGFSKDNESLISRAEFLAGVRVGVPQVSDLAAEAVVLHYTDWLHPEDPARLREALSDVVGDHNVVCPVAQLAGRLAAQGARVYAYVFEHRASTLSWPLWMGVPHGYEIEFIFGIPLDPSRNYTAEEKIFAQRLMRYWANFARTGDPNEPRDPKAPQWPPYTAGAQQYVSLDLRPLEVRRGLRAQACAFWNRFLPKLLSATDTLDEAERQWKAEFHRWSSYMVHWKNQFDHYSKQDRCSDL

| SMILES | LC50 [1] [µg/mL] | LC50 [2] [µg/mL] | mortality at 1000 µg/mL [3] [%] | further results |
| --- | --- | --- | --- | --- |
| CNC(=O)Oc1cccc(C(C)(C)C)c1 | 37 (≈ 179 µM) | > 5000 |  |  |
| Cc1cc(OC(=O)N(C)C)no1 |  |  | 0 |  |
| CCC(C)n1cc(OC(=O)NC)cn1 (stereo not drawn) | 96 (≈ 487 µM) | 81 (≈ 411 µM) |  |  |
| Cc1cc(=O)n(C(=O)N(C)C)o1 |  |  | 0 |  |
| CN(C)C(=O)n1oc(C2CC2)cc1=O | 278 (≈ 1420 µM) |  |  | Ki [4]: 103; Ki [5]: 50.5; Ki [6]: 0.2; mortality at 1000 µg/mL [7]: 10% |
| CC(C)c1cc(=O)n(C(=O)N(C)C)o1 | 316 (≈ 1590 µM) | 182 (≈ 918 µM) |  |  |
| CN(C)C(=O)n1oc(C2CCC2)cc1=O | 79 (≈ 376 µM) | 74 (≈ 352 µM) |  |  |
| CCC(C)c1cc(=O)n(C(=O)N(C)C)o1 (stereo not drawn) | 63 (≈ 297 µM) | 129 (≈ 608 µM) |  |  |
| CN(C)C(=O)n1oc(C2CCCC2)cc1=O | 105 (≈ 468 µM) | 118 (≈ 526 µM) |  |  |
| CCCC(C)c1cc(=O)n(C(=O)N(C)C)o1 (stereo not drawn) | 153 (≈ 676 µM) | 75 (≈ 331 µM) |  |  |
| CCC(CC)c1cc(=O)n(C(=O)N(C)C)o1 | 38 (≈ 168 µM) | 40 (≈ 177 µM) |  |  |
| CC(C)Cc1cc(=O)n(C(=O)N(C)C)o1 | 201 (≈ 947 µM) |  |  | Ki [4]: 30.9; Ki [5]: 252; Ki [6]: 0.55; mortality at 200 µg/mL [8]: 25% |
| CCC(C)Cc1cc(=O)n(C(=O)N(C)C)o1 (stereo not drawn) |  |  | 0 |  |
| CN(C)C(=O)n1oc(CC(C)(C)C)cc1=O |  |  | 80 |  |
| CC(C)CCc1cc(=O)n(C(=O)N(C)C)o1 | 73 (≈ 323 µM) | 68 (≈ 301 µM) |  | Ki [4]: 80.9; Ki [5]: 266; Ki [6]: 0.4 |
| CN(C)C(=O)n1oc(CCC2CC2)cc1=O | 133 (≈ 593 µM) | 144 (≈ 642 µM) |  |  |
| CN(C)C(=O)n1oc(CCC2CCC2)cc1=O |  |  | 30 |  |
| CN(C)C(=O)n1oc(CCC2CCCC2)cc1=O |  |  | 0 |  |
| CCCC(C)c1cc(=O)n(C(=O)N2CCC2)o1 (stereo not drawn) |  |  | 78 |  |
| CCCC(C)c1cc(=O)n(C(=O)N(C)CC)o1 (stereo not drawn) | 400 (≈ 1660 µM) | 614 (≈ 2560 µM) |  |  |
| CCCC(C)c1cc(=O)n(C(=O)N(CC)CC)o1 (stereo not drawn) |  |  | 15 |  |
| CCCC(C)c1cc(=O)n(C(=O)N2CCCC2)o1 (stereo not drawn) |  |  | 77 |  |
| CCCC(C)c1cc(=O)n(C(=O)N2CCOCC2)o1 (stereo not drawn) |  |  | 45 |  |

| SMILES | LC50 [1] [µg/mL] | LC50 [2] [µg/mL] | mortality at 1000 µg/mL [3] [%] | further results |
| --- | --- | --- | --- | --- |
| CN(C)C(=O)Oc1cc(C2CC2)on1 |  |  | 0 |  |
| CC(C)c1cc(OC(=O)N(C)C)no1 | 84 (≈ 424 µM) | 116 (≈ 585 µM) |  |  |
| CN(C)C(=O)Oc1cc(C2CCC2)on1 | 349 (≈ 1660 µM) | 392 (≈ 1860 µM) |  |  |
| CCC(C)c1cc(OC(=O)N(C)C)no1 (stereo not drawn) | 41 (≈ 193 µM) | 58 (≈ 273 µM) |  |  |
| CN(C)C(=O)Oc1cc(C2CCCC2)on1 |  |  | 60 |  |
| CCCC(C)c1cc(OC(=O)N(C)C)no1 (stereo not drawn) | 234 (≈ 1030 µM) | 296 (≈ 1310 µM) |  | Ki [4]: 50.9; Ki [5]: 416; Ki [6]: 30.6 |
| CCC(CC)c1cc(OC(=O)N(C)C)no1 |  |  | 70 |  |
| CCCCC(CC)c1cc(OC(=O)N(C)C)no1 (stereo not drawn) |  |  | 0 |  |
| CC(C)Cc1cc(OC(=O)N(C)C)no1 | 253 (≈ 1190 µM) | 151 (≈ 711 µM) |  |  |
| CCC(C)Cc1cc(OC(=O)N(C)C)no1 (stereo not drawn) |  |  | 30 |  |
| CN(C)C(=O)Oc1cc(CC(C)(C)C)on1 |  |  | 0 | Ki [4]: 0.44; Ki [5]: 0.12; Ki [6]: 0.05 |
| CC(C)CCc1cc(OC(=O)N(C)C)no1 | 415 (≈ 1830 µM) | 429 (≈ 1900 µM) |  |  |
| CN(C)C(=O)Oc1cc(CCC2CC2)on1 | 191 (≈ 852 µM) | 198 (≈ 883 µM) |  |  |
| CN(C)C(=O)Oc1cc(CCC2CCC2)on1 |  |  | 40 |  |
| CN(C)C(=O)Oc1cc(CCC2CCCC2)on1 | 674 (≈ 2670 µM) |  |  | Ki [4]: 13.1; Ki [5]: 0.6; Ki [6]: 0.12 |
| CCCC(C)c1cc(OC(=O)N(C)CC)no1 (stereo not drawn) | 410 (≈ 1710 µM) | 574 (≈ 2390 µM) |  |  |
| CCCC(C)c1cc(OC(=O)N2CCCC2)no1 (stereo not drawn) |  |  | 0 |  |
| CCCC(C)c1cc(OC(=O)N2CCOCC2)no1 (stereo not drawn) |  |  | 10 |  |
| CNC(=O)O/N=C/C(C)(C)SC [ALDICARB] | 70 (≈ 368 µM) | 32 (≈ 168 µM) |  |  |
| CNC(=O)Oc1cccc2c1OC(C)(C)O2 [BENDIOCARB] | 16 (≈ 71.7 µM) | > 5000 |  |  |
| CNC(=O)Oc1cccc2c1OC(C)(C)C2 [CARBOFURAN] | 16 (≈ 72.3 µM) | > 5000 |  |  |
| CNC(=O)Oc1ccccc1OC(C)C [PROPOXUR] | 39 (≈ 186 µM) | > 5000 |  |  |

Source: ChEMBL document CHEMBL3399922, “3-Oxoisoxazole-2(3H)-carboxamides and isoxazol-3-yl carbamates: Resistance-breaking acetylcholinesterase inhibitors targeting the malaria mosquito, Anopheles gambiae” (Bioorg Med Chem, 2015)
